Measurements: ChEMBL document CHEMBL1143425, “Paradoxical growth effect of caspofungin observed on biofilms and planktonic cells of five different Candida species” (2007)
Converted amounts (≈) assume the structure as drawn. The source made the active and inactive calls.

Tests used:
[1] = system: Candida parapsilosis; test: Antimicrobial activity against Candida parapsilosis BR-A30 grown as biofilm after 48 hrs by XTT reduction assay; type: functional; conditions: Lodderomyces parapsilosis
How it was run: (§1)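 Clinical isolates were grown overnight (18 h, 35°C, 120 rpm) in RPMI 1640 with MOPS, pH 7.0, then washed and set to ~1 × 10^7 cells/ml. Cells attached for 1.5 h at 37°C, 75 rpm, then biofilms grew 24 h. Caspofungin was given as doubling dilutions of 2–1,024 μg/ml for 48 h at 35°C, 75 rpm. Read-out was XTT-menadione in PBS, 1 h at 35°C in the dark, A490, cell-free blank subtracted. MIC was a 50% drop in activity versus drug-free; PG was >50% of control above MIC. Run in duplicate.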

[2] = system: Candida parapsilosis; test: Antimicrobial activity against Candida parapsilosis BR-A29 grown as planktonic cell after 48 hrs by XTT reduction assay; type: functional; conditions: Lodderomyces parapsilosis
How it was run: (§2)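 Planktonic broth microdilution followed CLSI M27-A2, with caspofungin dissolved in water. After 48 h, XTT-menadione was added to the wells and plates were kept 1 h at 35°C in the dark. Plates were then centrifuged and supernatant A490 was read. MIC was the lowest concentration giving a 50% decrease in metabolic activity versus drug-free control. Paradoxical growth was defined as ≥20% of control activity above the MIC.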

[3] = system: Candida albicans; test: Antimicrobial activity against Candida albicans BR-A4 grown as biofilm assessed as concentration producing paradoxical growth after 48 hrs by XTT reduction assay; type: functional
How it was run: (§3)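 Sabouraud-grown cells were shaken overnight (18 h, 120 rpm, 35°C) in RPMI 1640 with MOPS at pH 7.0, then washed and set at ~1 × 10^7 cells/ml. Attachment lasted 1.5 h at 37°C, and growth ran 24 h before challenge. Caspofungin was added in RPMI at 2–1,024 μg/ml (10 doublings) for 48 h at 35°C with shaking. XTT-menadione was read at 490 nm after 1 h at 35°C in the dark, with blank wells subtracted. MIC was taken as 50% reduction versus drug-free wells, and PG as >50% of control above MIC. Assays were run in duplicate.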

[4] = system: Candida orthopsilosis; test: Antimicrobial activity against Candida orthopsilosis BR-A32 grown as biofilm after 48 hrs by XTT reduction assay; type: functional; conditions: Lodderomyces orthopsilosis
How it was run: (§4)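 Isolates were grown on Sabouraud agar (30°C, 24 h), then overnight in RPMI 1640 with MOPS, pH 7.0, at 35°C with shaking. Cells were washed and set to ~1 × 10^7 cells/ml, attached 1.5 h at 37°C, and grown 24 h. Biofilms were then exposed to caspofungin in 10 twofold dilutions (2–1,024 μg/ml) for 48 h at 35°C with shaking. Read-out was XTT-menadione, 1 h, 35°C, dark, A490, cell-free blank subtracted. MIC was the 50% drop in activity versus drug-free control. Tested in duplicate.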

[5] = system: Candida parapsilosis; test: Antimicrobial activity against Candida parapsilosis BR-A25 grown as biofilm assessed as concentration producing paradoxical growth after 48 hrs by XTT reduction assay; type: functional; how it was run: as §1
[6] = system: Candida tropicalis; test: Antimicrobial activity against Candida tropicalis BR-A8 grown as biofilm after 48 hrs by XTT reduction assay; type: functional; how it was run: as §4
[7] = system: Candida albicans; test: Effect on morphology in Candida albicans grown as planktonic cells assessed as rounding and clumping at 16 ug/ml after 48 hrs; type: functional, organism-based
How it was run: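 Cells were taken from caspofungin-containing and drug-free wells of the planktonic broth microdilution test after 48 h. They were examined by light microscopy at ×400.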

[8] = system: Candida metapsilosis; test: Effect on morphology in Candida metapsilosis grown as biofilm assessed as inhibition of hyphae and pseudohyphae at 16 ug/ml after 48 hrs; type: functional, organism-based
How it was run: (§5)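 Biofilms formed in RPMI 1640 wells were exposed to caspofungin for 48 h and compared with drug-free control wells. Wells were examined in the plate under an inverted light microscope at ×200 and photographed.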

[9] = system: Candida parapsilosis; test: Antimicrobial activity against Candida parapsilosis BR-A31 grown as planktonic cell assessed as paradoxical growth after 48 hrs by XTT reduction assay; type: functional, organism-based
How it was run: (§6)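 Planktonic broth microdilution followed CLSI M27-A2, with caspofungin dissolved in water. After 48 h, XTT-menadione was added to each well and plates were incubated 1 h at 35°C in the dark. Cells were pelleted by centrifugation and the supernatant was read at 490 nm. MIC was the lowest concentration giving a 50% drop in metabolic activity versus the drug-free control. PG was ≥20% of drug-free activity above the MIC.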

[10] = system: Candida albicans; test: Antimicrobial activity against Candida albicans BR-A4 grown as biofilm after 48 hrs by XTT reduction assay; type: functional; how it was run: as §4
[11] = system: Candida tropicalis; test: Antimicrobial activity against Candida tropicalis BR-A24 grown as biofilm assessed as concentration producing paradoxical growth after 48 hrs by XTT reduction assay; type: functional; how it was run: as §1
[12] = system: Candida tropicalis; test: Antimicrobial activity against Candida tropicalis BR-A20 grown as planktonic cell assessed as paradoxical growth after 48 hrs by XTT reduction assay; type: functional, organism-based; how it was run: as §6
[13] = system: Candida metapsilosis; test: Effect on morphology in Candida metapsilosis grown as biofilm assessed as rounding and clumping at 16 ug/ml after 48 hrs; type: functional, organism-based; how it was run: as §5
[14] = system: Candida tropicalis; test: Antimicrobial activity against Candida tropicalis BR-A8 grown as planktonic cell assessed as concentration producing paradoxical growth after 48 hrs by XTT reduction assay; type: functional; how it was run: as §6
[15] = system: Candida albicans; test: Antimicrobial activity against Candida albicans BR-A1 grown as planktonic cell after 48 hrs by XTT reduction assay; type: functional; how it was run: as §2
[16] = system: Candida parapsilosis; test: Antimicrobial activity against Candida parapsilosis BR-A27 grown as planktonic cell assessed as paradoxical growth after 48 hrs by XTT reduction assay; type: functional, organism-based; how it was run: as §6
[17] = system: Candida orthopsilosis; test: Antimicrobial activity against Candida orthopsilosis BR-A35 grown as biofilm assessed as concentration producing paradoxical growth after 48 hrs by XTT reduction assay; type: functional; how it was run: as §3
[18] = system: Candida tropicalis; test: Antimicrobial activity against Candida tropicalis BR-A20 grown as planktonic cell after 48 hrs by XTT reduction assay; type: functional; how it was run: as §6
[19] = system: Candida tropicalis; test: Antimicrobial activity against Candida tropicalis BR-A18 grown as biofilm after 48 hrs by XTT reduction assay; type: functional; how it was run: as §1
[20] = system: Candida parapsilosis; test: Antimicrobial activity against Candida parapsilosis BR-A27 grown as biofilm assessed as paradoxical growth after 48 hrs by XTT reduction assay; type: functional, organism-based; how it was run: as §1
[21] = system: Candida albicans; test: Antimicrobial activity against Candida albicans BR-A2 grown as planktonic cell assessed as concentration producing paradoxical growth after 48 hrs by XTT reduction assay; type: functional
How it was run: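 Planktonic cells were tested by CLSI M27-A2 broth microdilution with caspofungin in water, incubated 48 h. XTT-menadione was added to each well, plates were held 1 h at 35°C in the dark and centrifuged, and supernatant absorbance was read at 490 nm. MIC was defined as 50% decrease in metabolic activity versus drug-free control. PG was defined as ≥20% of control activity at concentrations above MIC.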

[22] = system: Candida albicans; test: Effect on morphology in Candida albicans grown as biofilm assessed as rounding and clumping at 32 ug/ml after 48 hrs; type: functional, organism-based; how it was run: as §5
[23] = system: Candida orthopsilosis; test: Antimicrobial activity against Candida orthopsilosis BR-A39 grown as biofilm after 48 hrs by XTT reduction assay; type: functional; conditions: Lodderomyces orthopsilosis; how it was run: as §4
[24] = system: Candida parapsilosis; test: Antimicrobial activity against Candida parapsilosis BR-A29 grown as planktonic cell assessed as concentration producing paradoxical growth after 48 hrs by XTT reduction assay; type: functional; how it was run: as §6
[25] = system: Candida orthopsilosis; test: Antimicrobial activity against Candida orthopsilosis BR-A37 grown as biofilm assessed as concentration producing paradoxical growth after 48 hrs by XTT reduction assay; type: functional; how it was run: as §3
[26] = system: Candida metapsilosis; test: Antimicrobial activity against Candida metapsilosis BR-A43 grown as biofilm assessed as concentration producing paradoxical growth after 48 hrs by XTT reduction assay; type: functional; how it was run: as §3

For CC[C@H](C)C[C@H](C)CCCCCCCCC(=O)N[C@H]1C[C@@H](O)[C@@H](NCCN)NC(=O)[C@@H]2[C@@H](O)CCN2C(=O)[C@H]([C@H](O)CCN)NC(=O)[C@H]([C@H](O)[C@@H](O)c2ccc(O)cc2)NC(=O)[C@@H]2C[C@@H](O)CN2C(=O)[C@H]([C@@H](C)O)NC1=O [CASPOFUNGIN], the MIC [1] was 256 µg/mL (≈ 234 µM), the MIC [2] was 2 µg/mL (≈ 1.83 µM) and the Activity [3] was 16 µg/mL. For the same molecule, the MIC [4] was 2 µg/mL (≈ 1.83 µM), the Activity [5] was 16 µg/mL and the MIC [6] was 2 µg/mL (≈ 1.83 µM). For the same molecule, the Activity [7] was “Active”, the Activity [8] was “Active” and the Activity [9] was “inactive”. The MIC [10] was 2 µg/mL (≈ 1.83 µM), the Activity [11] was 8 µg/mL and the Activity [12] was “Active”. For the same molecule, the Activity [13] was “Active”, the Activity [14] was 8 µg/mL and the MIC [15] was 0.5 µg/mL (≈ 0.457 µM). For the same molecule, the Activity [16] was “inactive”, the Activity [17] was 16 µg/mL and the MIC [18] was 0.5 µg/mL (≈ 0.457 µM). The MIC [19] was 128 µg/mL (≈ 117 µM), the Activity [20] was “Active” and the Activity [21] was 16 µg/mL. For the same molecule, the Activity [22] was “Active”, the MIC [23] was 2 µg/mL (≈ 1.83 µM) and the Activity [24] was 32 µg/mL. For the same molecule, the Activity [25] was 32 µg/mL and the Activity [26] was 16 µg/mL.
